Results published in ChEMBL document CHEMBL1143929, “Synthesis and antiprotozoal activity of novel bis-benzamidino imidazo[1,2-a]pyridines and 5,6,7,8-tetrahydro-imidazo[1,2-a]pyridines” (Bioorg Med Chem, 2008).

Columns and labels:
L6 = test: Cytotoxicity against rat L6 cells; format: cell-based
[1] = system: Trypanosoma brucei rhodesiense; test: Antiprotozoan activity against Trypanosoma brucei rhodesiense STIB900; format: functional, organism-based
Plasmodium falciparum = test: Antiprotozoal activity against Plasmodium falciparum K1; format: functional, organism-based
[2] = system: Trypanosoma brucei rhodesiense; test: Antitrypanosomal activity against Trypanosoma brucei rhodesiense STIB900 infected mouse model assessed as survival at 5 mg/kg, ip after 4 days; format: functional; conditions: route intraperitoneal
Outline: (§1)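 Acute African trypanosomiasis model in mice infected with T. b. rhodesiense STIB900. Diamidines were given intraperitoneally and prodrugs orally, dosed over 4 days. Read-outs were cures (mice surviving parasite-free for 60 days, out of 4) and average days of survival, compared against untreated infected controls.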

[3] = system: Trypanosoma brucei rhodesiense; test: Antitrypanosomal activity against Trypanosoma brucei rhodesiense STIB900 infected mouse model assessed as survival at 25 mg/kg, po after 4 days; format: functional; outline: as §1
[4] = system: Trypanosoma brucei rhodesiense; test: Antitrypanosomal activity against Trypanosoma brucei rhodesiense STIB900 infected mouse model assessed as survival at 5 mg/kg, po after 4 days; format: functional; outline: as §1
[5] = Binding affinity to DNA
[6] = system: Trypanosoma brucei rhodesiense; test: Antitrypanosomal activity against Trypanosoma brucei rhodesiense STIB900 infected mouse model assessed as survival at 20 mg/kg, ip after 4 days; format: functional; conditions: route intraperitoneal; outline: as §1

Row | SMILES | IC50 (L6) | IC50 [1] | IC50 (Plasmodium falciparum) | Survival [2] | Survival [3] | Survival [4] | Kd [5] | Survival [6]
1 | Cc1cc2nc(-c3ccc(C(=N)N)cc3)cn2cc1-c1ccc(C(=N)N)cc1 | 6800 nM | 13 nM | 27 nM | >37.25 days |  |  |  | 
2 | CO/N=C(\N)c1ccc(-c2cn3cc(-c4ccc(/C(N)=N\OC)cc4)nc3cc2C)cc1 | 17000 nM | 1740 nM | 880 nM |  | 14.5 days |  |  | 
3 | Cc1c(-c2ccc(C(=N)N)cc2)cn2cc(-c3ccc(C(=N)N)cc3)nc2c1C | 4700 nM | 15 nM | 63 nM | >39.5 days |  |  |  | 
4 | CO/N=C(\N)c1ccc(-c2cn3cc(-c4ccc(/C(N)=N\OC)cc4)nc3c(C)c2C)cc1 |  | 7210 nM | 3250 nM |  | 15.5 days |  |  | 
5 | CONC(=N)c1ccc(-c2ccc(-c3ccc(C(=N)NOC)cc3)o2)cc1 [PAFURAMIDINE] |  |  |  |  | >60 days |  |  | 
6 | CO/N=C(\N)c1ccc(-c2cc(C)c3nc(-c4ccc(/C(N)=N\OC)cc4)cn3c2)cc1 | 9500 nM | 2370 nM | 614 nM |  | >20.25 days |  |  | 
7 | CO/N=C(\N)c1ccc(-c2ccc(-c3ccc(/C(N)=N/OC)cn3)o2)cc1 |  |  |  |  | >60 days | >60 days |  | 
8 | Cc1cc(-c2ccc(C(=N)N)cc2)cn2cc(-c3ccc(C(=N)N)cc3)nc12 | 7400 nM | 38 nM | 23 nM | 14.75 days |  |  |  | 
9 | CO/N=C(\N)c1ccc(-c2ccc3nc(-c4ccc(/C(N)=N\OC)cc4)cn3c2)cc1 | 6900 nM | 825 nM | 181 nM |  | 10.75 days |  |  | 
10 | N=C(N)c1ccc(-c2ccc3nc(-c4ccc(C(=N)N)cc4)cn3c2)cc1 | 2500 nM | 7.5 nM | 92 nM |  |  |  | 20 nM | 22 days
11 | N=C(N)c1ccc(-c2ccc(-c3ccc(C(=N)N)cn3)o2)cc1 |  | 6.5 nM | 6.5 nM | >54.5 days |  |  |  | 
12 | N=C(N)c1ccc(-c2cn3c(n2)CCC(c2ccc(C(=N)N)cc2)C3)cc1 (stereo not given) | 8900 nM | 14 nM | 85 nM | 31.25 days |  |  | 250 nM | >60 days
13 | N=C(N)c1ccc(-c2ccc(-c3ccc(C(=N)N)cc3)o2)cc1 [FURAMIDINE] |  |  |  | 35.5 days |  |  |  | 
